# Source: ChEMBL document CHEMBL1148714, “Design, synthesis, and in vivo SAR of a novel series of pyrazolines as potent selective androgen receptor modulators” (2007)
# Activity calls are given as the source filed them. The rule behind the calls is not given here.
# Tests used:
# Rattus norvegicus [1] = species on record: Rattus norvegicus; experiment: Inhibition of prostate weight in castrated immature male Sprague-Dawley rat at 2 mg/day relative to control; type: functional, Prostate gland
# Method in brief: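 Immature (~50 g) castrated male Sprague Dawley rats; test article orally at 2 mg/day once daily for 5 days, with testosterone propionate 0.1 mg/day s.c. in sesame oil. Ventral prostate wet weight taken on day 6 after CO2 euthanasia, adjusted to body weight. Inhibition given as % of testosterone-enhanced weight, vehicle group = 100% and testosterone-alone group = 0%. n = 3/group.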
# Rattus norvegicus [2] = species on record: Rattus norvegicus; experiment: Stimulation of levator ani muscle weight in castrated immature Sprague-Dawley rat; type: functional
# Method in brief: (§1)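 Immature (~50 g) castrated male Sprague Dawley rats given oral doses once daily at 0.1, 0.3, 1, 3 mg/day. Ventral prostate and levator ani wet weights adjusted to body weight. % stimulation uses vehicle = 0% and testosterone-treated (1 mg/day) group = 100%; ED50 derived from the four-point dose series. n = 3/group.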
# Rattus norvegicus [3] = species on record: Rattus norvegicus; experiment: Stimulation of prostate weight in castrated immature Sprague-Dawley rat at 3 mg/day; type: functional, Prostate gland; method in brief: as §1
# Rattus norvegicus [4] = experiment: Inhibition of prostate weight in intact Sprague-Dawley rat at 30 mg/kg relative to control; type: functional; settings: Prostate gland
# Rattus norvegicus [5] = experiment: Stimulation of levator ani muscle weight in castrated Sprague-Dawley rat at 30 mg/kg; type: functional
# Method in brief: (§2)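 Mature (150–200 g) castrated male Sprague Dawley rats dosed by oral gavage once daily for 14 days in 20% cyclodextrin or 0.5% methylcellulose. Five-point doses: 0.3, 1, 3, 10, 30 mg/kg. Testosterone propionate reference given at 5 mg/kg s.c. in sesame oil. Ventral prostate and levator ani wet weights taken on day 15, adjusted to body weight. % stimulation uses vehicle = 0% and testosterone = 100%; ED50 derived from the doses. n = 3.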
# Rattus norvegicus [6] = species on record: Rattus norvegicus; experiment: Stimulation of prostate weight in castrated Sprague-Dawley rat; type: functional; settings: Prostate gland; method in brief: as §2
# Rattus norvegicus [7] = experiment: Stimulation of prostate weight in castrated Sprague-Dawley rat at 30 mg/kg; type: functional, Prostate gland; method in brief: as §2
# Rattus norvegicus [8] = species on record: Rattus norvegicus; experiment: Stimulation of levator ani muscle weight in castrated immature Sprague-Dawley rat at 3 mg/day; type: functional; method in brief: as §1
# Rattus norvegicus [9] = species on record: Rattus norvegicus; experiment: Stimulation of prostate weight in castrated immature Sprague-Dawley rat; type: functional, Prostate gland; method in brief: as §1
# Rattus norvegicus [10] = species on record: Rattus norvegicus; experiment: Stimulation of levator ani muscle weight in castrated Sprague-Dawley rat; type: functional; method in brief: as §2
# Rattus norvegicus [11] = experiment: Stimulation of levator ani muscle weight in castrated immature Sprague-Dawley rat at 2 mg/day, po after 5 days; type: functional
# Method in brief: (§3)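 Immature (~50 g) castrated male Sprague Dawley rats dosed once daily for 5 days. Test article given p.o. at 2 mg/day in 20% cyclodextrin; testosterone propionate reference given at 1 mg/day s.c. in sesame oil. Ventral prostate and levator ani wet weights taken on day 6, adjusted to body weight. % stimulation uses vehicle = 0% and testosterone = 100%. n = 3/group.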
# Rattus norvegicus [12] = experiment: Stimulation of prostate weight in castrated immature Sprague-Dawley rat at 2 mg/day, po after 5 days; type: functional, Prostate gland; method in brief: as §3
# Rattus norvegicus [13] = experiment: Stimulation of levator ani muscle weight in castrated immature Sprague-Dawley rat at 1 mg/day, sc; type: functional
# Rattus norvegicus [14] = experiment: Stimulation of prostate weight in castrated immature Sprague-Dawley rat at 1 mg/day, sc; type: functional, Prostate gland
SMILES,Activity (Rattus norvegicus [11]) [%],Activity (Rattus norvegicus [12]) [%],further results
C[C@@]1(C(=O)Nc2ccc(C#N)c(C(F)(F)F)c2)CC(C(F)(F)F)=NN1,–,–,Inhibition (Rattus norvegicus [1]): 40%; ED50 (Rattus norvegicus [2]): 0.11 mg/day; Activity (Rattus norvegicus [3]): 51%; inhibition in vivo at 30 mg/kg (Rattus norvegicus [4]): 33%; Activity (Rattus norvegicus [5]): 120%; ED50 (Rattus norvegicus [6]): > 30 mg/kg; Activity (Rattus norvegicus [7]): 46%; Activity (Rattus norvegicus [8]): 90%; ED50 (Rattus norvegicus [9]): 0.76 mg/day; ED50 (Rattus norvegicus [10]): 3.8 mg/kg
CC1(C(=O)Nc2ccc(C#N)cc2)CC(C(F)(F)F)=NN1 (stereo not given),<10,<10,–
CCc1cc(C#N)c(C(F)(F)F)cc1NC(=O)C1(C)CC(C(F)(F)F)=NN1 (stereo not given),<10,<10,–
CC1(C(=O)Nc2ccc(C#N)c(C(F)(F)F)c2)CC(C(F)(F)F)=NN1C(=O)C(F)(F)F (stereo not given),70,30,–
CC1(C(=O)Nc2ccc(C#N)c(C(F)(F)F)c2)CC(c2ccc(F)cc2)=NN1 (stereo not given),44,20,–
CC1(C(=O)Nc2ccc(C#N)c(C(F)(F)F)c2)CC(CC(F)(F)F)=NN1 (stereo not given),10,<10,–
CCCC1=NNC(C)(C(=O)Nc2ccc(C#N)c(C(F)(F)F)c2)C1 (stereo not given),<10,<10,–
CCN1N=C(C)CC1(C)C(=O)Nc1ccc(C#N)c(C(F)(F)F)c1 (stereo not given),55,18,–
CN1N=C(C(F)(F)F)CC1(C)C(=O)Nc1ccc(C#N)c(C(F)(F)F)c1 (stereo not given),44,<10,–
CCN1N=C(C(F)(F)F)C[C@]1(C)C(=O)Nc1ccc(C#N)c(C(F)(F)F)c1,–,–,Inhibition (Rattus norvegicus [1]): <10%; ED50 (Rattus norvegicus [2]): 0.45 mg/day; ED50 (Rattus norvegicus [9]): >3 mg/day
CCC1=NNC(C)(C(=O)Nc2ccc(C#N)c(C(F)(F)F)c2)C1 (stereo not given),<10,<10,–
C[C@]1(C(=O)Nc2ccc(C#N)c(C(F)(F)F)c2)CC(C(F)(F)F)=NN1,–,–,Inhibition (Rattus norvegicus [1]): 22%; ED50 (Rattus norvegicus [2]): 0.86 mg/day; Activity (Rattus norvegicus [3]): 29%; inhibition in vivo at 30 mg/kg (Rattus norvegicus [4]): 25%; Activity (Rattus norvegicus [5]): 9%; ED50 (Rattus norvegicus [6]): > 30 mg/kg; Activity (Rattus norvegicus [7]): 4%; Activity (Rattus norvegicus [8]): 49%; ED50 (Rattus norvegicus [9]): 0.94 mg/day; ED50 (Rattus norvegicus [10]): > 30 mg/kg
C[C@](O)(CS(=O)(=O)c1ccc(F)cc1)C(=O)Nc1ccc(C#N)c(C(F)(F)F)c1 [(R)-BICALUTAMIDE],–,–,Inhibition (Rattus norvegicus [1]): 70%; inhibition in vivo at 30 mg/kg (Rattus norvegicus [4]): 67%
CCN1N=C(C(F)(F)F)CC1(C)C(=O)Nc1ccc(C#N)c(C(F)(F)F)c1 (stereo not given),95,47,–
CC1=NOC(C)(C(=O)Nc2ccc(C#N)c(C(F)(F)F)c2)C1 (stereo not given),<10,<10,–
CC1(C(=O)Nc2ccc(C#N)c(C(F)(F)F)c2)CC(C(F)(F)C(F)(F)F)=NN1 (stereo not given),15,<10,–
CCC1(C(=O)Nc2ccc(C#N)c(C(F)(F)F)c2)CC(C(F)(F)F)=NN1 (stereo not given),67,24,ED50 (Rattus norvegicus [6]): > 30 mg/kg; Activity (Rattus norvegicus [7]): 19%; ED50 (Rattus norvegicus [10]): 21 mg/kg
CC(=O)Nc1cccc(C2=NNC(C)(C(=O)Nc3ccc(C#N)c(C(F)(F)F)c3)C2)c1 (stereo not given),<10,<10,–
CC1(C(=O)Nc2ccc(C#N)c(C(F)(F)F)c2)CC(C(F)(F)F)=NN1 (stereo not given),71,28,Activity (Rattus norvegicus [4]): inactive; ED50 (Rattus norvegicus [6]): > 30 mg/kg; Activity (Rattus norvegicus [7]): 25%; ED50 (Rattus norvegicus [10]): 7.9 mg/kg
CC1(C(=O)Nc2cc(C(F)(F)F)c(C#N)cc2Cl)CC(C(F)(F)F)=NN1 (stereo not given),57,15,–
CC1=NNC(C(=O)Nc2ccc(C#N)c(C(F)(F)F)c2)(C(F)(F)F)C1 (stereo not given),64,46,–
CC(=O)Nc1ccc(C2=NN(C)C(C)(C(=O)Nc3ccc(C#N)c(C(F)(F)F)c3)C2)cc1 (stereo not given),<10,<10,–
CC(=O)Nc1ccc(CC2=NNC(C)(C(=O)Nc3ccc(C#N)c(C(F)(F)F)c3)C2)cc1 (stereo not given),51,24,–
CC1(C(=O)Nc2ccc([N+](=O)[O-])c(C(F)(F)F)c2)CC(c2ccc(F)cc2)=NN1 (stereo not given),18,<10,–
CCc1c(NC(=O)C2(C)CC(C(F)(F)F)=NN2)ccc(C#N)c1C(F)(F)F (stereo not given),88,14,ED50 (Rattus norvegicus [6]): > 30 mg/kg; Activity (Rattus norvegicus [7]): 18%; ED50 (Rattus norvegicus [10]): 17 mg/kg
CCSc1cc(C#N)c(C(F)(F)F)cc1NC(=O)C1(C)CC(C(F)(F)F)=NN1 (stereo not given),42,<10,–
CC1(C(=O)Nc2ccc(Br)c(C(F)(F)F)c2)CC(C(F)(F)F)=NN1 (stereo not given),41,12,–

SMILES,Activity (Rattus norvegicus [11]) [%],Activity (Rattus norvegicus [12]) [%],further results
CCO/C(=N\c1ccc(C#N)c(C(F)(F)F)c1)[C@@]1(C)CC(C(F)(F)F)=NN1,–,–,Inhibition (Rattus norvegicus [1]): <10%; ED50 (Rattus norvegicus [2]): 0.1 mg/day; ED50 (Rattus norvegicus [9]): 0.16 mg/day
N#Cc1ccc(NC(=O)C2(C(F)(F)F)CC(C(F)(F)F)=NN2)cc1C(F)(F)F (stereo not given),37,13,–
CC1(C(=O)Nc2cc(C(F)(F)F)c(C#N)cc2I)CC(C(F)(F)F)=NN1 (stereo not given),86,47,–
CCO/C(=N\c1ccc(C#N)c(C(F)(F)F)c1)C1(C)CC(C(F)(F)F)=NN1 (stereo not given),75,22,ED50 (Rattus norvegicus [2]): 0.25 mg/day
CCOC(=O)C1=NNC(C)(C(=O)Nc2ccc([N+](=O)[O-])c(C(F)(F)F)c2)C1 (stereo not given),<10,<10,–
CC(C)C(=O)Nc1ccc([N+](=O)[O-])c(C(F)(F)F)c1 [FLUTAMIDE],–,–,inhibition in vivo at 30 mg/kg (Rattus norvegicus [4]): 51%
CC1(C(=O)Nc2ccc([N+](=O)[O-])c(C(F)(F)F)c2)CC(C(F)(F)F)=NN1 (stereo not given),21,38,–
CC1(C(=O)Nc2ccc(C#N)c(C(F)(F)F)c2)CC(c2ccc(F)cc2)=NO1 (stereo not given),<10,<10,–
CC1(C(=O)Nc2ccc(C#N)c(C(F)(F)F)c2)CC=NN1 (stereo not given),<10,<10,–
CC1(C(=O)Nc2cc(C(F)(F)F)c(C#N)cc2C#N)CC(C(F)(F)F)=NN1 (stereo not given),<10,<10,–
CC(=O)Nc1ccc(C2=NNC(C)(C(=O)Nc3ccc(Cl)c(C(F)(F)F)c3)C2)cc1 (stereo not given),17,<10,–
CC1(C(=O)Nc2ccc(Cl)c(Cl)c2)CC(C(F)(F)F)=NN1 (stereo not given),<10,10,–
COc1cc(C#N)c(C(F)(F)F)cc1NC(=O)C1(C)CC(C(F)(F)F)=NN1 (stereo not given),52,18,–
CC1=NNC(C)(C(=O)Nc2ccc(C#N)c(C(F)(F)F)c2)C1 (stereo not given),62,29,–
CC1(C(=O)Nc2ccc(Cl)c(C(F)(F)F)c2)CC(C(F)(F)F)=NN1 (stereo not given),15,<10,–
CC1(C(=O)Nc2ccc([N+](=O)[O-])c(C(F)(F)F)c2)CC(c2ccc(NC(=O)C(F)(F)F)cc2)=NN1 (stereo not given),21,10,–
CC(C)(C)C1=NNC(C)(C(=O)Nc2ccc(C#N)c(C(F)(F)F)c2)C1 (stereo not given),36,<10,–
CCO/C(=N\c1ccc(C#N)c(C(F)(F)F)c1)[C@]1(C)CC(C(F)(F)F)=NN1,–,–,Inhibition (Rattus norvegicus [1]): 27%; ED50 (Rattus norvegicus [2]): 0.86 mg/day; ED50 (Rattus norvegicus [9]): >3 mg/day
CC(=O)Nc1ccc(C2=NNC(C)(C(=O)Nc3ccc([N+](=O)[O-])c(C(F)(F)F)c3)C2)cc1 (stereo not given),35,15,–
CCCC1(C(=O)Nc2ccc(C#N)c(C(F)(F)F)c2)CC(C(F)(F)F)=NN1 (stereo not given),18,<10,–
CC(C)C1=NNC(C)(C(=O)Nc2ccc(C#N)c(C(F)(F)F)c2)C1 (stereo not given),<10,<10,–
CC(=O)Nc1ccc(C2=NNC(C)(C(=O)Nc3ccc(C#N)c(C#N)c3)C2)cc1 (stereo not given),<10,<10,–
CO/C(=N\c1ccc(C#N)c(C(F)(F)F)c1)C1(C)CC(C(F)(F)F)=NN1 (stereo not given),86,30,–
CC(=O)Nc1ccc(C2=NNC(C)(C(=O)Nc3ccc(C#N)c(C(F)(F)F)c3)C2)cc1 (stereo not given),57,16,–
CCN1N=C(C(F)(F)F)C[C@@]1(C)C(=O)Nc1ccc(C#N)c(C(F)(F)F)c1,–,–,Inhibition (Rattus norvegicus [1]): 18%; ED50 (Rattus norvegicus [2]): 0.12 mg/day; ED50 (Rattus norvegicus [9]): 2.2 mg/day
CCC(=O)O[C@H]1CC[C@H]2[C@@H]3CCC4=CC(=O)CC[C@]4(C)[C@H]3CC[C@]12C [TESTOSTERONE PROPIONATE],–,–,ED50 (Rattus norvegicus [2]): 0.1 mg/day; Activity (Rattus norvegicus [13]): 100%; ED50 (Rattus norvegicus [6]): 0.25 mg/kg; Activity (Rattus norvegicus [14]): 100%; ED50 (Rattus norvegicus [9]): 0.1 mg/day; ED50 (Rattus norvegicus [10]): 0.17 mg/kg
